Results on five compounds are retold here after ChEMBL document CHEMBL1125832, “Synthesis and dopaminergic activity of 3-substituted 1-(aminomethyl)-3,4-dihydro-5,6-dihydroxy-1H-2-benzopyrans: characterization of an auxiliary binding region in the D1 receptor” (J Med Chem, 1991).

Common to all, as to format: functional
Test [1] has as its system Rattus norvegicus. Kind of test: Rat rotation experiments were conducted to evaluate rational behavior of the rats by administering at a dose of 20 umol/kg oral. A digest of the protocol:
(§1)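 Rats with unilateral 6-hydroxydopamine lesions of the nigrostriatal bundle. Compound given subcutaneously or orally at the stated dose. Net contralateral rotations counted over 2 h after dosing and reported as mean ± SEM; negative values indicate ipsilateral turning.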

In test [2] the test system is Rattus norvegicus. The test is described as follows: Rat rotation experiments were conducted to evaluate rational behavior of the rats by administering at a dose of 4.1 umol/kg subcutaneously. A digest of the protocol:
as §1

In test [3] the test system is Rattus norvegicus. The test is described as follows: Rat rotation experiments were conducted to evaluate rational behavior of the rats by administering at a dose of 40 umol/kg oral. The essentials:
as §1

Test [4] deals with Rattus norvegicus. Kind of test: Rat rotation experiments were conducted to evaluate rational behavior of the rats by administering at a dose of 0.41 umol/Kg subcutaneously. The essentials:
as §1

Test [5] concerns Rattus norvegicus. Kind of test: Rat rotation experiments were conducted to evaluate rational behavior of the rats by administering at a dose of 0.2 umol/kg subcutaneously. A digest of the protocol: as §1
Test [6] has as its system Rattus norvegicus. Kind of test: (§2) Rat rotation experiments were conducted to evaluate rational behavior of the rats by administering at a dose of […] subcutaneously.
The subject of test [7] is Rattus norvegicus. The test is described as follows: Rat rotation experiments were conducted to evaluate rational behavior of the rats by administering at a dose of 20.0 umol/Kg subcutaneously. A digest of the protocol:
as §1

The subject of test [8] is Rattus norvegicus. Kind of test: (§3) Rat rotation experiments were conducted to evaluate rational behavior of the rats by administering at a dose of […] oral.
Test [9] deals with Rattus norvegicus. The description is as §2. The source holds these as a separate data set.
Test [10] concerns Rattus norvegicus. The description is as §3. The source holds these as a separate data set.
Test [11] has as its system Rattus norvegicus. Described as §2. The source holds these as a separate data set.

As to `NC[C@@H]1OC(c2ccccc2)Cc2c1ccc(O)c2O` (stereo partly specified), the Activity in the test with Rattus norvegicus [1] is on record as 326; in the test on Rattus norvegicus [2], 1554; in the test on Rattus norvegicus [3], 1066; with Rattus norvegicus [4], 192.
For `NC[C@@H]1O[C@H](c2ccccc2)Cc2c1ccc(O)c2O`, the Activity with Rattus norvegicus [5] was 348.
Turning to `C=CCNC[C@@H]1OC(C2CCCCC2)Cc2c1ccc(O)c2O` (stereo partly specified), the Activity in the test with Rattus norvegicus [6] was 1056.
In the test on Rattus norvegicus [7], `NC[C@H]1O[C@@H](c2ccccc2)Cc2c1ccc(O)c2O` registered an Activity of -24.
Consider `CC(C)(C)C1Cc2c(ccc(O)c2O)[C@H](CN)O1` (stereo partly specified), for which the Activity in the test with Rattus norvegicus [8] was 932; in the test on Rattus norvegicus [9], 661; with Rattus norvegicus [10], 176; with Rattus norvegicus [11] it was 671.
